Test results as given in ChEMBL document CHEMBL1145127 (J Med Chem, 2003).

Test system: not listed separately
Experiment: Oral bioavailability in rat was determined
Assay type: ADME, organism-based
Conditions: in vivo

Row | bioavailability | SMILES
1 | 63% | CN1CC(=O)N2[C@H](c3ccc4c(c3)OCO4)c3[nH]c4ccccc4c3C[C@@H]2C1=O (stereo in doubt; 12a)

Target: Phosphodiesterase 6
Experiment: Inhibition of bovine retina PDE6 (Phosphodiesterase 6)
Assay type: protein assay, Bos taurus
Conditions: not given

Row | IC50 | SMILES
2 | 5100 nM | CN1CC(=O)N2[C@H](c3ccc4c(c3)OCO4)c3[nH]c4ccccc4c3C[C@@H]2C1=O (stereo in doubt; 12a)

Target: cGMP-specific 3',5'-cyclic phosphodiesterase (Bos taurus) (UniProt Q28156)
Experiment: Inhibition of bovine PDE5 (Phosphodiesterase 5)
Conditions: concentration not given here

Row | inhibition | SMILES
3 | 62% | CCCCN1CC(=O)N2C(c3ccc(OC)c(OC)c3)c3[nH]c4ccccc4c3C[C@@H]2C1=O (some centres not stated)

Target: cGMP-specific 3',5'-cyclic phosphodiesterase (Bos taurus, UniProt Q28156)
Experiment: In vitro inhibitory activity against bovine phosphodiesterase 5
Conditions: not given

Row | IC50 | SMILES
4 | 12 nM | O=C1NCC(=O)N2[C@H](c3ccc4c(c3)OCO4)c3[nH]c4ccccc4c3C[C@H]12 (stereo in doubt) [NORTADALAFIL]
5 | 5 nM | CCCCN1CC(=O)N2[C@H](c3ccc(OC)cc3)c3[nH]c4ccccc4c3C[C@@H]2C1=O
6 | 758 nM | CCCCN1CC(=O)N2C(c3ccc(C#N)cc3)c3[nH]c4ccccc4c3C[C@@H]2C1=O (some centres not stated)
7 | 11 nM | O=C1NCC(=O)N2[C@H](c3ccc4c(c3)OCO4)c3[nH]c4ccccc4c3C[C@H]12 (stereo in doubt; 16) [NORTADALAFIL]
8 | 10 nM | COc1ccc(C2c3[nH]c4ccccc4c3C[C@@H]3C(=O)N(C)C(=O)N23)cc1 (some centres not stated)
9 | 23 nM | Cc1ccc([C@@H]2c3[nH]c4ccccc4c3C[C@@H]3C(=O)N(CC4CC4)CC(=O)N23)cc1
10 | 17 nM | COc1ccc([C@@H]2c3[nH]c4ccccc4c3C[C@@H]3C(=O)N(C4CCCC4)CC(=O)N23)cc1
11 | 91 nM | CCCCN1CC(=O)N2C(c3ccccc3)c3[nH]c4ccccc4c3C[C@@H]2C1=O (some centres not stated)
12 | 15 nM | CCCCN1CC(=O)N2C(c3ccc(Cl)cc3)c3[nH]c4ccccc4c3C[C@@H]2C1=O (some centres not stated)
13 | > 10000 nM | CCCCN1C[C@H]2Cc3c([nH]c4ccccc34)[C@@H](c3ccc(OC)cc3)N2C1
14 | 3 nM | O=C1[C@H]2Cc3c([nH]c4ccccc34)[C@@H](c3ccc4c(c3)OCO4)N2C(=O)CN1Cc1ccccc1
15 | 41 nM | COc1ccc([C@@H]2c3[nH]c4ccccc4c3C[C@@H]3C(=O)N(C)CC(=O)N23)cc1
16 | 60 nM | COc1ccc([C@H]2c3[nH]c4ccccc4c3C[C@@H]3C(=O)N(Cc4ccccc4)CN23)cc1
17 | 138 nM | CCCCN1CC(=O)N2C(c3ccc4c(c3)OCO4)c3[nH]c4ccccc4c3C[C@@H]2C1=O (single isomer, unassigned)
18 | 6 nM | CC(C)N1CC(=O)N2[C@H](c3ccc4c(c3)OCO4)c3[nH]c4ccccc4c3C[C@@H]2C1=O (stereo in doubt)
19 | 5 nM | CCCCN1CC(=O)N2[C@H](c3ccc4c(c3)OCO4)c3[nH]c4ccccc4c3C[C@@H]2C1=O (stereo in doubt)
20 | 8 nM | CC(C)N1CC(=O)N2[C@H](c3ccc4c(c3)OCO4)c3[nH]c4ccccc4c3C[C@@H]2C1=O (stereo in doubt; 14)
21 | 3 nM | CCCCN1CC(=O)N2[C@H](c3ccc4c(c3)OCO4)c3[nH]c4ccccc4c3C[C@@H]2C1=O (stereo in doubt; 13)
22 | 18 nM | COc1ccc(C2c3[nH]c4ccccc4c3C[C@@H]3C(=O)N(Cc4ccccc4)C(=O)N23)cc1 (some centres not stated)
23 | 26 nM | CCCCN1CC(=O)N2C(c3ccc(C)cc3)c3[nH]c4ccccc4c3C[C@@H]2C1=O (some centres not stated)
24 | 6 nM | COc1ccc([C@@H]2c3[nH]c4ccccc4c3C[C@@H]3C(=O)N(CC4CC4)CC(=O)N23)cc1
25 | 60 nM | CN1C[C@H]2Cc3c([nH]c4ccccc34)[C@@H](c3ccc4c(c3)OCO4)N2C1=O
26 | 5 nM | O=C1[C@H]2Cc3c([nH]c4ccccc34)[C@@H](c3ccc4c(c3)OCO4)N2C(=O)CN1C1CCCCC1
27 | 70 nM | CCCCN1CC(=O)N2C(c3ccc(OC)cc3)c3[nH]c4ccccc4c3C[C@@H]2C1=O (some centres not stated)
28 | 6 nM | O=C1[C@H]2Cc3c([nH]c4ccccc34)C(c3ccc4c(c3)OCO4)N2C(=O)N1Cc1ccccc1 (some centres not stated)

Organism: Rattus norvegicus
Experiment: Effective concentration against rat aortic smooth muscle cell
Assay type: functional
Conditions: not given
Outline: (§1)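 Rat aortic smooth muscle cells cultured in DMEM with 10% fetal calf serum at 37 °C, seeded at (2-5) × 10⁴ cells/well and used confluent after 3-5 days. Cells preincubated 30 min at 37 °C in PBS with inhibitor, then stimulated with atrial natriuretic factor (0.1 µM) 10 min. Intracellular cGMP extracted with 65% ethanol. Triplicate wells, DMSO ≤0.1%. EC50 taken as concentration giving half-maximal cGMP increase.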

Row | EC50 | SMILES
29 | 600 nM | O=C1NCC(=O)N2[C@H](c3ccc4c(c3)OCO4)c3[nH]c4ccccc4c3C[C@H]12 (stereo in doubt) [NORTADALAFIL]
30 | 500 nM | CN1CC(=O)N2[C@H](c3ccc4c(c3)OCO4)c3[nH]c4ccccc4c3C[C@@H]2C1=O (stereo in doubt)
31 | 150 nM | CN1CC(=O)N2[C@H](c3ccc4c(c3)OCO4)c3[nH]c4ccccc4c3C[C@@H]2C1=O (stereo in doubt; 12a)
32 | 500 nM | CC(C)N1CC(=O)N2[C@H](c3ccc4c(c3)OCO4)c3[nH]c4ccccc4c3C[C@@H]2C1=O (stereo in doubt)
33 | 600 nM | CCCCN1CC(=O)N2[C@H](c3ccc4c(c3)OCO4)c3[nH]c4ccccc4c3C[C@@H]2C1=O (stereo in doubt)
34 | 150 nM | CC(C)N1CC(=O)N2[C@H](c3ccc4c(c3)OCO4)c3[nH]c4ccccc4c3C[C@@H]2C1=O (stereo in doubt; 14)

Same assay, conditions: Rattus norvegicus

Row | EC50 | SMILES
35 | 500 nM | CCN1CC(=O)N2[C@H](c3ccc(OC)cc3)c3[nH]c4ccccc4c3C[C@@H]2C1=O
36 | 1500 nM | CCCCN1CC(=O)N2[C@H](c3ccc(OC)cc3)c3[nH]c4ccccc4c3C[C@@H]2C1=O
37 | 300 nM | O=C1NCC(=O)N2[C@H](c3ccc4c(c3)OCO4)c3[nH]c4ccccc4c3C[C@H]12 (stereo in doubt; 16) [NORTADALAFIL]
38 | 1000 nM | COc1ccc(C2c3[nH]c4ccccc4c3C[C@@H]3C(=O)N(C)C(=O)N23)cc1 (some centres not stated)
39 | 600 nM | Cc1ccc([C@@H]2c3[nH]c4ccccc4c3C[C@@H]3C(=O)N(CC4CC4)CC(=O)N23)cc1
40 | 200 nM | COc1ccc([C@@H]2c3[nH]c4ccccc4c3C[C@@H]3C(=O)N(C4CCCC4)CC(=O)N23)cc1
41 | > 10000 nM | CCCCN1CC(=O)N2C(c3ccccc3)c3[nH]c4ccccc4c3C[C@@H]2C1=O (some centres not stated)
42 | 1000 nM | CCCCN1C(=O)C2Cc3c([nH]c4ccccc34)C(c3ccc(OC)cc3)N2C1=O (configuration not stated)
43 | > 10000 nM | CCCCN1CC(=O)N2C(c3ccc(Cl)cc3)c3[nH]c4ccccc4c3C[C@@H]2C1=O (some centres not stated)
44 | 800 nM | O=C1[C@H]2Cc3c([nH]c4ccccc34)[C@@H](c3ccc4c(c3)OCO4)N2C(=O)CN1Cc1ccccc1
45 | 200 nM | COc1ccc([C@@H]2c3[nH]c4ccccc4c3C[C@@H]3C(=O)N(C)CC(=O)N23)cc1
46 | > 10000 nM | COc1ccc([C@H]2c3[nH]c4ccccc4c3C[C@@H]3C(=O)N(Cc4ccccc4)CN23)cc1
47 | 3500 nM | CCCCN1CC(=O)N2C(c3ccc4c(c3)OCO4)c3[nH]c4ccccc4c3C[C@@H]2C1=O (single isomer, unassigned)
48 | 1000 nM | CCCCN1CC(=O)N2[C@H](c3ccc4c(c3)OCO4)c3[nH]c4ccccc4c3C[C@@H]2C1=O (stereo in doubt; 13)
49 | > 10000 nM | COc1ccc(C2c3[nH]c4ccccc4c3C[C@@H]3C(=O)N(Cc4ccccc4)C(=O)N23)cc1 (some centres not stated)
50 | 350 nM | CCCCN1CC(=O)N2C(c3ccc(C)cc3)c3[nH]c4ccccc4c3C[C@@H]2C1=O (some centres not stated)
51 | 500 nM | COc1ccc([C@@H]2c3[nH]c4ccccc4c3C[C@@H]3C(=O)N(CC4CC4)CC(=O)N23)cc1
52 | > 10000 nM | CN1C[C@H]2Cc3c([nH]c4ccccc34)[C@@H](c3ccc4c(c3)OCO4)N2C1=O
53 | 300 nM | O=C1[C@H]2Cc3c([nH]c4ccccc34)[C@@H](c3ccc4c(c3)OCO4)N2C(=O)CN1C1CCCCC1
54 | > 10000 nM | CCCCN1CC(=O)N2C(c3ccc(OC)cc3)c3[nH]c4ccccc4c3C[C@@H]2C1=O (some centres not stated)
55 | 3000 nM | O=C1[C@H]2Cc3c([nH]c4ccccc34)C(c3ccc4c(c3)OCO4)N2C(=O)N1Cc1ccccc1 (some centres not stated)

Test system: not listed separately
Experiment: The total clearance time in plasma in rat was determined
Assay type: ADME, organism-based
Conditions: not given

Row | clearance | SMILES
56 | 5.1 mL/min/kg | CN1CC(=O)N2[C@H](c3ccc4c(c3)OCO4)c3[nH]c4ccccc4c3C[C@@H]2C1=O (stereo in doubt; 12a)

Target: cGMP-dependent 3',5'-cyclic phosphodiesterase (Homo sapiens, UniProt O00408)
Experiment: Inhibition of Human recombinant PDE2 (Phosphodiesterase 2)
Conditions: not given

Sequence of cGMP-dependent 3',5'-cyclic phosphodiesterase (O00408 whole entry): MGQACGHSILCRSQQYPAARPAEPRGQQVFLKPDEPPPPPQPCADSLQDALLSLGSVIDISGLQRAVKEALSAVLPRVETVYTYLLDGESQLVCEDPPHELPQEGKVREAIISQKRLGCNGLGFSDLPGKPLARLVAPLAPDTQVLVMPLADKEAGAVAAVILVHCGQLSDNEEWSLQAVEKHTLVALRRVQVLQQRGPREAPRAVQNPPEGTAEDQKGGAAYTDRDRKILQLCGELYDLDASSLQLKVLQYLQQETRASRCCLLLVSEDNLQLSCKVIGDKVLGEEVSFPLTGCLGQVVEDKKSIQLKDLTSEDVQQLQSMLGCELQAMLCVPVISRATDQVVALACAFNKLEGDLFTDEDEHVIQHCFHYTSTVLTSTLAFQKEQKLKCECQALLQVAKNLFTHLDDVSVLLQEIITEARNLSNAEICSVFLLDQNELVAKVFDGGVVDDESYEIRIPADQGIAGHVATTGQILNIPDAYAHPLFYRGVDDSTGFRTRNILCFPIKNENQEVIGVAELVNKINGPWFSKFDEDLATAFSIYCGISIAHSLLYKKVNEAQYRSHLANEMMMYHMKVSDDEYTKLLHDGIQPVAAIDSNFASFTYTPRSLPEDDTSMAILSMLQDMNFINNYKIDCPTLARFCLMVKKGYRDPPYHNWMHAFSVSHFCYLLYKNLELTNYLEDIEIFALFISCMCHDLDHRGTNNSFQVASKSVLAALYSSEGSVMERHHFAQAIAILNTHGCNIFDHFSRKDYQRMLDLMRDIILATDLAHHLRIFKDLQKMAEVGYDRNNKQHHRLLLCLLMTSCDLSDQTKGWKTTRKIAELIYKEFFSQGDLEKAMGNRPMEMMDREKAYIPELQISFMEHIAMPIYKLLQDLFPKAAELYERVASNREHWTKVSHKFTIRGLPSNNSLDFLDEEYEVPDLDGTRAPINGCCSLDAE

Row | IC50 | SMILES
57 | > 10000 nM | CN1CC(=O)N2[C@H](c3ccc4c(c3)OCO4)c3[nH]c4ccccc4c3C[C@@H]2C1=O (stereo in doubt; 12a)

Target: Phosphodiesterase 1 (Bos taurus, UniProt Q01061+P14100)
Experiment: Inhibition of bovine aorta PDE1 (Phosphodiesterase 1)
Assay type: protein assay
Conditions: not given

Row | IC50 | SMILES
58 | > 10000 nM | CN1CC(=O)N2[C@H](c3ccc4c(c3)OCO4)c3[nH]c4ccccc4c3C[C@@H]2C1=O (stereo in doubt; 12a)

Target: Phosphodiesterase 3B (Bos taurus, UniProt E1BN64)
Experiment: Inhibition of bovine aorta PDE3 (Phosphodiesterase 3)
Conditions: not given

Sequence of Phosphodiesterase 3B (E1BN64 whole entry): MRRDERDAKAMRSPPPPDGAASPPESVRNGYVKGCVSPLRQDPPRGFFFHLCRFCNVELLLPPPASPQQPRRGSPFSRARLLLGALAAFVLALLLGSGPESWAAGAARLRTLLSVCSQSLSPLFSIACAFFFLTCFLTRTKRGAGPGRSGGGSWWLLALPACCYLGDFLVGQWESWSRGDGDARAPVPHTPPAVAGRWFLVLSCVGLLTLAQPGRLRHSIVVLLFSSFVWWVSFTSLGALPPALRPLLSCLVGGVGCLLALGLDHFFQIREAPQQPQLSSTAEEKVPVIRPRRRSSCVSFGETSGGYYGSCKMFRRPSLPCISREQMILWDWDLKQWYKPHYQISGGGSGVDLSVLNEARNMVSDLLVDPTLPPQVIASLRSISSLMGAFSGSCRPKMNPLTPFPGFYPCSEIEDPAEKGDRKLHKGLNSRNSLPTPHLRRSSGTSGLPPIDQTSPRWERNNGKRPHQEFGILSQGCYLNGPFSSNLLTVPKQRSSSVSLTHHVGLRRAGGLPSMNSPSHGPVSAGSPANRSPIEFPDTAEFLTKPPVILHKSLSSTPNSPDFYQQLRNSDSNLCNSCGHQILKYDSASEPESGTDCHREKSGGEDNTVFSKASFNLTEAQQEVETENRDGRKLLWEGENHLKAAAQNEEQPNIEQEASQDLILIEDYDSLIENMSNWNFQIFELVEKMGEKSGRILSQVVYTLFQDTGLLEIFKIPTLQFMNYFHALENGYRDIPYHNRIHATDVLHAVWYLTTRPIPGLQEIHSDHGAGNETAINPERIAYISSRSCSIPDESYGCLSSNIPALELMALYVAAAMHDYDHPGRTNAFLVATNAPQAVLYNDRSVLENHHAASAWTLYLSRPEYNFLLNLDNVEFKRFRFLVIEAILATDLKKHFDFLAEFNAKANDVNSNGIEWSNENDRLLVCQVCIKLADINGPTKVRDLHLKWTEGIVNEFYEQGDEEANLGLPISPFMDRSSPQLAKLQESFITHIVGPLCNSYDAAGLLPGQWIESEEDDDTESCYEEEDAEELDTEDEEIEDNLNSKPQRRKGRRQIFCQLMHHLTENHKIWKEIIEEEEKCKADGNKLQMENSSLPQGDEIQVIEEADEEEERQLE

Row | IC50 | SMILES
59 | 9200 nM | CCCc1nn(C)c2c(=O)[nH]c(-c3cc(S(=O)(=O)N4CCN(C)CC4)ccc3OCC)nc12
60 | > 10000 nM | CN1CC(=O)N2[C@H](c3ccc4c(c3)OCO4)c3[nH]c4ccccc4c3C[C@@H]2C1=O (stereo in doubt; 12a)

Test system: not listed separately
Experiment: Half life in rat
Assay type: ADME, organism-based
Conditions: in vivo

Row | half-life | SMILES
61 | 2.4 h | CN1CC(=O)N2[C@H](c3ccc4c(c3)OCO4)c3[nH]c4ccccc4c3C[C@@H]2C1=O (stereo in doubt; 12a)

Organism: Rattus norvegicus
Experiment: Increased intracellular cGMP concentration in rat aortic smooth cells (RSMC) using atrial natriuretic factor
Assay type: functional, cell-based
Conditions: Aorta
Outline: as §1

Row | EC50 | SMILES
62 | 700 nM | CCCCN1C(=O)[C@H]2Cc3c([nH]c4ccccc34)C(c3ccc(OC)cc3)N2C1=O (some centres not stated)
